In the EternaBench riboswitch data:

Test system: MS2 coat protein
Experiment: apparent Kd, MS2 coat protein; higher = weaker binding; RNA-MaP array; FMN 200 µM where present
Summary of the method: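 SNAP-549-labelled MS2 coat protein, doubled from 0.7 or 1.5 nM to 3 µM, was titrated over designs transcribed by stalled E. coli RNA polymerase on Illumina sequencing-chip clusters. Titrations were run without and then with constant ligand in 100 mM Tris-HCl pH 7.5, 80 mM KCl, 4 mM MgCl2, BSA, DTT, yeast tRNA and Tween-20. The apparent Kd is the median of filtered per-cluster fits to green signal normalised to red-channel RNA signal and control-cluster median Fmax.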

[1] = designed as: ON switch for flavin mononucleotide, no ligand
[2] = ligand present: flavin mononucleotide, designed as: ON switch for flavin mononucleotide
[3] = designed as: OFF switch for flavin mononucleotide, no ligand
[4] = ligand present: flavin mononucleotide, designed as: OFF switch for flavin mononucleotide

Row | Sequence | apparent Kd [1] | apparent Kd [2] | apparent Kd [3] | apparent Kd [4]
1 | CUCAAACAUGAGGAUCACCCAUGUGUUGUCAUGGGAGGAUAUCUAAGUUCAUUGUAUUCGGGAGAAGGCCUAUGUC | 503 nM | 46.5 nM | – | –
2 | CUCAAACAUGAGGAUCACCCAUGUGUUGUCAUGGGAGGAUAUCUAAGUUCGUUGUAUUCGGGAGAAGGCCUAUGUC | 258 nM | 55.1 nM | – | –
3 | CUCAGCUCGUCAGGAUAUACGUCACUGCGUCAGCAGUGUGGUAAGAUCACAUGAGGAUCACCCAUGUAGAAGGGACGAGCUGAU | – | – | 13.7 nM | 278 nM
4 | CUCAUGUCAGGAUAUCAGUAGUAAAAAAAAAAAAUUACUACUGAGAAGGGACAUGAGGAUCACCCAUGUCACUU | – | – | 27.1 nM | 28.7 nM
5 | CUCAUGUGAGGAUAUCAGUAGUGAUACGAUAGUAUUACUGCUGAGAAGGUACAUGAGGAUCACCCAUGUUCCUC | – | – | 26.9 nM | 37.8 nM
6 | CUCAUGUUAGGAUAUGCGCUCGACGUAGUGGUUGAGCUCUAGCAGAAGGAACAUGAGGAUCACCCAUGUUUGCA | – | – | 68.5 nM | 21.3 nM
7 | CUCAUUAGUCAGGAUAUCGUGUGGGUAAUUGUACGAGAAGGGACGACAUGAGGAUCACCCAUGUGGUCUUUGAG | – | – | 71 nM | 317 nM
8 | CUCCGUGGCGAGAAGGACGGAAUUUAAGGUUCUGUAGGAUAUCGAAACAUGAGGAUCACCCAUGUAUUGAUCGGGUGCAGUGUG | – | – | 26.9 nM | 32.2 nM
9 | CUCCUCCUGGUCAGGAUAUGAGCUUUAUCGGAUAUUCAGAAGGGACAUGAGGAUCACCCAUGUAACGUCGCUGG | – | – | 14.8 nM | 17.2 nM
10 | CUCUUGUCAGGAUAUUAUGGACGAUAGCAGGGCUACGUCAGUGAGAAGGGACAUGAGGAUCACCCAUGUAAAAU | – | – | 83.6 nM | 55.2 nM
11 | CUCUUGUUAGGAUAUCAAACCGGCGGCGGAGCCGCCGGAAGUGAGAAGGGACAUGAGGAUCACCCAUGUAAGAA | – | – | 71.5 nM | 312 nM
12 | CUGACAGCGCAGAAGGGAGAUCCUACAUGAGGAUCACCCAUGUGGGCUCUCAGGAUAUGCACGUGUAUGCUGAAAGUAGCAUUG | 17.2 nM | 7.17 nM | – | –
13 | CUGACGUCAGGAUAUCUGAUGUCUAACUUCGGUUAGACAUCAGAGAAGGGACAUGAGGAUCACCCAUGUCAGAG | – | – | 28.7 nM | 23.1 nM
14 | CUGAGCUGAGGAUAUACAUGAGGAUCACCCAUGUGUUCGAGCUUGCGUACAGGCAGAUGUAGAAGGCAGUUCGG | – | – | 26.7 nM | 99.3 nM
15 | CUGAGGAAAGGAUAUACAUCAAACUCCUCAUCCUCGAAAGAACAUGAGGAUCACCCAUGUAGAAGGUUCGCGGU | – | – | 37.2 nM | 29.8 nM
16 | CUGAGGUCAGGAUAUGCAUGGCGGGACUUGCGUCGUGGCGUGCAGAAGGGACAUGAGGAUCACCCAUGUGGAGC | – | – | 86.7 nM | 249 nM
17 | CUGAUGUAAGGAUAUGUGUAGAAAUCAAAUCGGAUAUUCUAACAGAAGGUACAUGAGGAUCACCCAUGUGAGAA | – | – | 39.7 nM | 71.2 nM
18 | CUGAUGUGAGGAUAUGUGAUCUGCCUUCUAUAUAGAUGAUUACAGAAGGCACAUGAGGAUCACCCAUGUAGAUC | – | – | 74.7 nM | 62.6 nM
19 | CUGCUCCGUGUAGGAUAUCCGGGCAACCAAUCCGGAGAAGGACAUGAGGAUCACCCAUGUAUGUUAUUAUCACGUGAAGCGUCC | – | – | 23 nM | 25.3 nM
20 | CUGGGCGGAGGAUAUGCGGGUUGGGCUUUUGUUCGGCUGGGACAUGAGGAUCACCCAUGUAGAAGGUUGUUCGG | – | – | 168 nM | 124 nM
21 | CUGGUGUGAGGAUAUCAAAGACCUCGGGAAAGAACCGAGAAUGAGAAGGCACAUGAGGAUCACCCAUGUAACAA | – | – | 18.2 nM | 30.7 nM
22 | CUGGUUCUCGUAGGAUAUGUAGGAUAUGCCUACAUGAGGAUCACCCAUGUUCGCAUGGCAGAAGGACAGAAGGACGAUCACCAG | 55.6 nM | 15.4 nM | – | –
23 | CUGGUUGUCGAGGAUAUGUCCCGGCUCGCUGUCGCAGAAGGCGACACAUGAGGAUCACCCAUGUCGGUUCGCGU | – | – | 34.6 nM | 30.5 nM
24 | CUGGUUGUCGUAGGAUAUGUAGGAUAUUCCUACAUGAGGAUCACCCAUGUUCGCAUGGAAGAAGGACAGAAGGACGAUGACCAC | 930 nM | 23.2 nM | – | –
25 | CUGUCGAUAUCAGGAUAUCGUUUACAUACAUGAGGAUCACCCAUGUUGACAUGGAGCAUAAUUUGCGAGAAGGGAUAACGAUAG | 23.5 nM | 14.3 nM | – | –
26 | CUGUGACGGUGCGCAAGUGUACGUAGAAGGGUCACAUGAGGAUCACCCAUGUGGGCCUGCGAGUGACAGGAUAUACGUGCGUGC | – | – | 6.39 nM | 12.4 nM
27 | CUGUUAUAGAUCCAGAAUUACAACAUGAGGAUCACCCAUGUGCAGGAUAUCGGGUUGAUAGGCGCCGAGAAGGGUAUAGUCACG | – | – | 60.2 nM | 61.6 nM
28 | CUGUUAUUGAUCCAUUUUUUCAACAUGAGGAUCACCCAUGUGCAGGAUAUCGUGAUUAUUAUCAACGAGAAGGGCAGAUUCACG | – | – | 74 nM | 178 nM
